From PubChem
TRPC6 act: mouse TRPC6 channel activation. Q61143. HEK293-TRPC6 membrane potential dye fluorescence; active compounds read high. B-score at 10 µM. 310,000 compounds, 0.13% hits;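 active means B-score of the integrated fluorescence ratio above library mean plus 3 SD, and starting fluorescence ratio within library mean plus 5 SD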;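 further: higher score means more depolarization so channel activation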
TRPC6 inhibitor: mouse TRPC6 channel inhibition | HEK293-TRPC6, membrane potential dye, ACh-evoked depolarization; active compounds read low | 310,000 compounds, 1.1% hits | Q61143 | AID 2553 | B-score at 10 µM;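 active means B-score under library mean minus 3 SD, initial fluorescence not abnormally high, positive integrated signal ratio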;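 further: B-score derived from integrated fluorescence ratio over the kinetic read; more negative B-score means stronger inhibition of depolarization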
TRPC4 PAM: allosteric potentiators of mouse TRPC4 channel; Q9QUQ5; AID 2227; 310,000 compounds, 0.42% hits; B-score at 10 µM; HEK293 TRPC4beta/mu-opioid, DAMGO EC20, Fluo-4 Ca2+ flux; active compounds read high;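 active means B-score of calcium response area above 5 SD of library B-scores, with initial fluorescence ratio within 5 SD of library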;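 further: B-score of integrated fluorescence ratio over time as area under calcium response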
Target sequence (Q9QUQ5 whole entry, looked up): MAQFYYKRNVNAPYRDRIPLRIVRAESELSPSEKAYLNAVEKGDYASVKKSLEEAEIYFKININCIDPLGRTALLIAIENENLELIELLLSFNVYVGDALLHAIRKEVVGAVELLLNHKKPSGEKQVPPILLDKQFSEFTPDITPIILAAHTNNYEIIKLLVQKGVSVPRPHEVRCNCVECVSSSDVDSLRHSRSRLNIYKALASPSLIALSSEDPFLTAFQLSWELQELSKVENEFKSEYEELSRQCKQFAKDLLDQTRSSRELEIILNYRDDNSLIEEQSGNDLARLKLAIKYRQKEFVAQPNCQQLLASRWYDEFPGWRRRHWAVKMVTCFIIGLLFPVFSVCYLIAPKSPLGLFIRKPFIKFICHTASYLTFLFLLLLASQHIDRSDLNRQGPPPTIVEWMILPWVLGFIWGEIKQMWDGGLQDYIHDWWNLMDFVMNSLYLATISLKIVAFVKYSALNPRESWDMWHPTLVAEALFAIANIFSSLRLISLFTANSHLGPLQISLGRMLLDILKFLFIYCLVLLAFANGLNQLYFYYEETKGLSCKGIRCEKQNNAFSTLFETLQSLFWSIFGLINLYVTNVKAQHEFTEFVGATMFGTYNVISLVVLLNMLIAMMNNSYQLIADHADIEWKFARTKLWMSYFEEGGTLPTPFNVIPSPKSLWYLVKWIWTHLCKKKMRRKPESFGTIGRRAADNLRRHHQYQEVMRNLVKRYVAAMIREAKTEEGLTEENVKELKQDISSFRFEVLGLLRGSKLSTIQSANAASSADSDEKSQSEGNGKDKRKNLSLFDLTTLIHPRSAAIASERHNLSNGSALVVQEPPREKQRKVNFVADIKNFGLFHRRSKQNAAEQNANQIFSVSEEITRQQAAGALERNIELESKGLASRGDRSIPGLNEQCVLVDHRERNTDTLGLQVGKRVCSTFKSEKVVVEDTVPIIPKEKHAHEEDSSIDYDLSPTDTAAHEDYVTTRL
TRPC4 act: TRPC4 (mouse) channel activation | 310,000 compounds, 0.49% hits | HEK293 TRPC4beta/mu-opioid, Fluo4 calcium fluorescence; active compounds read high | B-score at 10 µM | Q9QUQ5;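 active means B-score above 5 SD of library B-scores, and initial fluorescence ratio not above library mean plus 5 SD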;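 further: positive B-score marks a calcium rise read as TRPC4 activation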
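system = HEK293 cells stably co-expressing mouse TRPC4beta and mu-opioid receptor | schedule = Fluo4 dye loading 45 min at room temperature, 110 s recording | measure = B-scored integrated calcium fluorescence ratio | signal = Fluo4 calcium-sensitive dye fluorescence, kinetic, 1 Hz baseline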
TRPC4 block: blocks the mouse TRPC4 cation channel; Q9QUQ5; HEK293 TRPC4beta/mu-opioid, DAMGO-evoked Fluo4 calcium flux; active compounds read low; B-score at 10 µM; 300,000 compounds, 0.39% hits; AID 2247;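 active means B-score over 3 SD under the library average, no early fluorescence shift, positive overall ratio signal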
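Assay system: HEK293 cells with stable TRPC4beta plus mu-opioid receptor expression. Dosing: single dose. Measured by: Fluo4 Ca2+ flux fluorescence. Also added: DAMGO in two steps, submaximal then maximal. Read-out: B score from integrated Fluo4 fluorescence ratio.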
* marks the source's active call; other numbers are inactive results. Only some compounds are listed: those with a hit (about 2.3% of all), similar ones and a draw of the others.

`CCn1cc(CN2CCCC(C(=O)Nc3ccc(-c4nc5ccccc5[nH]4)cc3)C2)c(C)n1` (centres undefined) gave TRPC6 act inactive, TRPC6 inhibitor inactive, TRPC4 PAM inactive, TRPC4 act 206* and TRPC4 block inactive.
Cc1cc([N+](=O)[O-])nn1Cc1noc(C(=O)NCCc2ccccn2)n1 was read as TRPC6 act inactive, TRPC6 inhibitor inactive, TRPC4 PAM inactive, TRPC4 act 79* and TRPC4 block inactive.
For COCC(C)NC(C(=O)Nc1ccc(C)c(Cl)c1)c1ccccc1 (centres undefined) the results were TRPC6 act inactive, TRPC6 inhibitor inactive, TRPC4 PAM inactive, TRPC4 act 59* and TRPC4 block inactive.
Screening O=C(C1CCCN(Cc2ccncc2)C1)N1CCc2ccccc2C1 (centres undefined) returned TRPC6 act inactive, TRPC6 inhibitor inactive, TRPC4 PAM inactive, TRPC4 act 164* and TRPC4 block inactive.
`Cc1cc(C)c(C(=O)Nc2ccccc2)c(CC(C)(C)C(=O)O)c1` gave TRPC6 act inactive, TRPC6 inhibitor inactive, TRPC4 PAM inactive, TRPC4 act inactive and TRPC4 block inactive.
For CC(=O)C1=C(O)C(=O)N(Cc2ccccc2)C1c1ccc([N+](=O)[O-])cc1 (centres undefined) the results were TRPC6 act inactive, TRPC6 inhibitor inactive, TRPC4 PAM inactive, TRPC4 act inactive and TRPC4 block -6*.
For COc1ccccc1C1=NOC(Cn2c(NCCCO)nc3c2c(=O)n(C)c(=O)n3C)C1 (centres undefined) the results were TRPC6 act inactive, TRPC6 inhibitor inactive, TRPC4 PAM inactive, TRPC4 act inactive and TRPC4 block inactive.
For CSCCC(NC(=O)c1ccccc1)C(=O)N1CCN(C(c2ccccc2)c2ccccc2)CC1 (centres undefined) the results were TRPC6 act inactive, TRPC6 inhibitor inactive, TRPC4 PAM inactive, TRPC4 act inactive and TRPC4 block inactive.
Cc1cccc(NC(=O)c2c([N+](=O)[O-])cnn2C)c1 was read as TRPC6 act inactive, TRPC6 inhibitor inactive, TRPC4 PAM inactive, TRPC4 act inactive and TRPC4 block inactive.
c1ccc(NC2=Nc3cccc4cccc2c34)cc1 was read as TRPC6 act inactive, TRPC6 inhibitor inactive, TRPC4 PAM inactive, TRPC4 act inactive and TRPC4 block inactive.
`CCn1c(=O)n(CCOC)c(=O)c2c3c(sc21)CCCC3` gave TRPC6 act inactive, TRPC6 inhibitor inactive, TRPC4 PAM inactive, TRPC4 act inactive and TRPC4 block -6*.
For C=CCn1c(Oc2cccc(C)c2)nc2c1c(=O)n(C)c(=O)n2C the results were TRPC6 act inactive, TRPC6 inhibitor inactive, TRPC4 PAM inactive, TRPC4 act inactive and TRPC4 block inactive.
CCc1ccc2nc3sc(C(=O)O)cc3cc2c1 was read as TRPC6 act inactive, TRPC6 inhibitor inactive, TRPC4 PAM inactive, TRPC4 act inactive and TRPC4 block inactive.
For O=C(CN1CCC(n2nnc3cc(F)ccc32)CC1)NNC(=O)c1ccccc1 the results were TRPC6 act inactive, TRPC6 inhibitor inactive, TRPC4 PAM inactive, TRPC4 act inactive and TRPC4 block inactive.
`N[C@@H](Cc1ccccc1)C(=O)N1CCC(C(=O)N[C@@H](Cc2c[nH]c3ccccc23)C(=O)O)CC1` gave TRPC6 act inactive, TRPC6 inhibitor inactive, TRPC4 PAM inactive, TRPC4 act inactive and TRPC4 block -6*.
NS(=O)(=O)c1ccc(CCNC(=O)C(=O)c2cn(CC(=O)N3CCCC3)c3ccccc23)cc1 was read as TRPC6 act inactive, TRPC6 inhibitor inactive, TRPC4 PAM inactive, TRPC4 act inactive and TRPC4 block inactive.
`O=C(CCc1ccc(F)c(F)c1)NC1CCCN(Cc2ccc(Cl)cc2)C1` (centres undefined) gave TRPC6 act inactive, TRPC6 inhibitor inactive, TRPC4 PAM inactive, TRPC4 act 53* and TRPC4 block inactive.
For Cc1ccc(C(=O)OCCN(C)Cc2ccccc2)cc1 the results were TRPC6 act inactive, TRPC6 inhibitor inactive, TRPC4 PAM inactive, TRPC4 act inactive and TRPC4 block inactive.
Fc1ccc(CNCCC(Cc2ccccc2)c2ccco2)cc1 (centres undefined) was read as TRPC6 act inactive, TRPC6 inhibitor inactive, TRPC4 PAM inactive, TRPC4 act inactive and TRPC4 block inactive.
`O=C1CC(c2cc([N+](=O)[O-])ccc2Cl)c2c(ccc3ccccc23)N1` (centres undefined) gave TRPC6 act inactive, TRPC6 inhibitor inactive, TRPC4 PAM inactive, TRPC4 act inactive and TRPC4 block inactive.
CCCN(C(=O)COC(=O)C12CCC(=O)N1c1ccccc1S2)c1c(N)n(Cc2ccccc2)c(=O)[nH]c1=O (centres undefined) was read as TRPC6 act inactive, TRPC6 inhibitor inactive, TRPC4 PAM inactive, TRPC4 act 55* and TRPC4 block -7*.
Cc1ccc(NC(=O)CC2CCCC2)c(Br)c1 was read as TRPC6 act inactive, TRPC6 inhibitor inactive, TRPC4 PAM inactive, TRPC4 act inactive and TRPC4 block inactive.
Screening Cc1cc(NC(=O)CCC(=O)N(CC(=O)NC2CCCC2)c2ccc(Cl)cc2)no1 returned TRPC6 act inactive, TRPC6 inhibitor inactive, TRPC4 PAM inactive, TRPC4 act inactive and TRPC4 block inactive.
COc1cccc(C(=O)NCCCNC(=O)c2cccc(OC)c2)c1 was read as TRPC6 act inactive, TRPC6 inhibitor inactive, TRPC4 PAM inactive, TRPC4 act inactive and TRPC4 block inactive.
`O=C(Nc1ccc2c(c1)OCO2)N1CCN(c2ncc(C(F)(F)F)cc2Cl)CC1` gave TRPC6 act inactive, TRPC6 inhibitor inactive, TRPC4 PAM inactive, TRPC4 act 55* and TRPC4 block inactive.
O=C(CN1C(=O)c2ccccc2C1=O)Oc1ccc(F)cc1 was read as TRPC6 act inactive, TRPC6 inhibitor inactive, TRPC4 PAM inactive, TRPC4 act inactive and TRPC4 block inactive.
`Brc1ccc(CN2C3=NCCCN3c3ccccc32)cc1` gave TRPC6 act inactive, TRPC6 inhibitor inactive, TRPC4 PAM inactive, TRPC4 act inactive and TRPC4 block -7*.
CC(C)C(=O)Nc1ccc(C(=O)Nc2nnc(C(C)(C)C)s2)cc1 was read as TRPC6 act inactive, TRPC6 inhibitor inactive, TRPC4 PAM inactive, TRPC4 act inactive and TRPC4 block -6*.
`Nc1cc(=O)nc(SCC(=O)N2CCN(c3ccccc3)CC2)n1-c1ccc(F)cc1` gave TRPC6 act inactive, TRPC6 inhibitor inactive, TRPC4 PAM inactive, TRPC4 act inactive and TRPC4 block -6*.
COc1cc(OC)cc(C(=O)Nc2nc(CC(=O)NC(C)c3ccccc3)cs2)c1 (centres undefined) was read as TRPC6 act inactive, TRPC6 inhibitor inactive, TRPC4 PAM inactive, TRPC4 act inactive and TRPC4 block inactive.
